Activity calls are given as the source filed them. The rule behind the calls is not given here.
What was measured:
[1] = Cytotoxicity against human fibroblasts assessed as cell viability after 72 hrs by MTT assay relative to control; format: cell-based, Fibroblast; set-up: concentration or dose not given beside the values; conditions: read-out: Activity
[2] = tested on: M14; assay: Cytotoxicity against human M14 cells assessed as cell viability after 72 hrs by MTT assay; format: functional, cell-based; conditions: M14, 72 h
Procedure, shortened: (§1)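 Cells were grown at 37 °C in humidified 5% CO2/95% air. DU145 and A549 were kept in DMEM with 10% FCS, glutamine and nonessential amino acids. LNCaP, KB and M14 were kept in RPMI with 10% FCS, and Caco2 in MEM with 10% FCS. For the MTT assay, 1 × 10^4 cells were seeded per well and preincubated 24 h, then treated 72 h (DMSO ≤0.1%). MTT (0.5% in PBS) was added 4 h before the end, formazan was dissolved in DMSO, and OD was read at 550 nm. Triplicates were run.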

[3] = tested on: A549; assay: Cytotoxicity against human A549 cells assessed as cell viability after 72 hrs by MTT assay; format: functional, cell-based; conditions: A549, 72 h; procedure, shortened: as §1
[4] = tested on: KB; assay: Cytotoxicity against human KB cells assessed as cell viability after 72 hrs by MTT assay; format: functional, cell-based; procedure, shortened: as §1
[5] = tested on: LNCaP; assay: Cytotoxicity against human LNCAP cells assessed as cell viability after 72 hrs by MTT assay; format: functional, cell-based; procedure, shortened: as §1
[6] = tested on: DU-145; assay: Cytotoxicity against human DU145 cells assessed as cell viability after 72 hrs by MTT assay; format: functional, cell-based; conditions: DU-145, 72 h; procedure, shortened: as §1
[7] = tested on: Caco-2; assay: Cytotoxicity against human Caco2 cells assessed as cell viability after 72 hrs by MTT assay; format: functional, cell-based; conditions: Caco-2, 72 h; procedure, shortened: as §1
[8] = target: T1, AKT/p21CIP1 (Homo sapiens) (UniProt P38936+P31749); assay: Inhibition of AKT/p21CIP1 in human DU145 cells assessed as decrease in ratio of phosphorylated retinoblastoma level to unphosphorylated retinoblastoma level at 0.1 uM after 72 hrs by Western blotting analysis; format: cell-based; conditions: DU-145, 1 uM, in the assay text read “1 uM” for “0.1 uM”
Procedure, shortened: (§2)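 DU145 cells were treated 72 h and lysed in 2% SDS buffer. Equal protein was resolved by SDS-PAGE and probed for phospho-Rb Ser249/Thr252, total Rb (1:200 each) and α-tubulin. Bands were visualized on autoradiography film and read densitometrically relative to α-tubulin. The p-Rb/Rb ratio was compared with control. Results are mean SEM of three experiments, with Student's t test.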

[9] = tested on: DU-145; assay: Increase in p21 protein expression in human DU145 cells at 0.1 uM after 72 hrs by Western blotting analysis; format: functional, cell-based; conditions: 1 uM, in the assay text read “1 uM” for “0.1 uM”
Procedure, shortened: (§3)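 DU145 cells were treated 72 h, rinsed in PBS and lysed in 2% SDS buffer (50 mM Tris-HCl pH 6.8, protease inhibitors, 2 mM orthovanadate, 1 mM NaF, 1 mM pyrophosphate). Protein was quantified by BCA, and equal protein was run on 10% SDS-PAGE and blotted to nitrocellulose. Blots were blocked in 5% milk TBS-Tween 0.1%, detected by ECL and normalized to β-actin. Results are mean SEM of three experiments, with Student's t test versus control.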

[10] = tested on: DU-145; assay: Decrease in total GSK3beta protein level in human DU145 cells at 0.1 uM after 72 hrs by Western blotting analysis; format: functional, cell-based; conditions: 1 uM, in the assay text read “1 uM” for “0.1 uM”; procedure, shortened: as §3
[11] = tested on: DU-145; assay: Effect on total ERK1/2 protein level in human DU145 cells at 0.1 uM after 72 hrs by Western blotting analysis; format: functional, cell-based; procedure, shortened: as §3
[12] = target: Glycogen synthase kinase-3 beta (Homo sapiens) (UniProt P49841); assay: Inhibition of GSK3beta phosphorylation at Ser9 in human DU145 cells at 0.1 uM after 72 hrs by Western blotting analysis; format: cell-based; conditions: DU-145; procedure, shortened: as §3
[13] = tested on: DU-145; assay: Effect on total AKT protein level in human DU145 cells at 0.1 uM after 72 hrs by Western blotting analysis; format: functional, cell-based; procedure, shortened: as §3
[14] = target: T2, Mitogen-activated protein kinase; ERK1/ERK2 (Homo sapiens) (UniProt P27361+P28482); assay: Inhibition of ERK1/2 phosphorylation at Thr202/Tyr204 in human DU145 cells at 0.1 uM after 72 hrs by Western blotting analysis relative to control; format: cell-based; conditions: DU-145; procedure, shortened: as §3
[15] = target: RAC-alpha serine/threonine-protein kinase (Homo sapiens) (UniProt P31749); assay: Inhibition of AKT phosphorylation at Ser473 in human DU145 cells at 0.1 uM after 72 hrs by Western blotting analysis relative to control; format: cell-based; conditions: DU-145; procedure, shortened: as §3
[16] = target: T1, AKT/p21CIP1 (Homo sapiens); assay: Inhibition of AKT/p21CIP1 in human DU145 cells assessed as decrease in ratio of phosphorylated retinoblastoma level to unphosphorylated retinoblastoma level at 1 uM after 72 hrs by Western blotting analysis; format: cell-based; conditions: DU-145; procedure, shortened: as §2
[17] = tested on: DU-145; assay: Increase in p21 protein expression in human DU145 cells at 1 uM after 72 hrs by Western blotting analysis; format: functional, cell-based; procedure, shortened: as §3
[18] = tested on: DU-145; assay: Decrease in total GSK3beta protein level in human DU145 cells at 1 uM after 72 hrs by Western blotting analysis; format: functional, cell-based; procedure, shortened: as §3
[19] = target: Glycogen synthase kinase-3 beta (Homo sapiens) (UniProt P49841); assay: Inhibition of GSK3beta phosphorylation at Ser9 in human DU145 cells at 1 uM after 72 hrs by Western blotting analysis; format: cell-based; conditions: DU-145; procedure, shortened: as §3
[20] = tested on: DU-145; assay: Effect on total AKT protein level in human DU145 cells at 1 uM after 72 hrs by Western blotting analysis; format: functional, cell-based; procedure, shortened: as §3
[21] = tested on: DU-145; assay: Effect on total ERK1/2 protein level in human DU145 cells at 1 uM after 72 hrs by Western blotting analysis; format: functional, cell-based; procedure, shortened: as §3
[22] = target: T2, Mitogen-activated protein kinase; ERK1/ERK2 (Homo sapiens); assay: Inhibition of ERK1/2 phosphorylation at Thr202/Tyr204 in human DU145 cells at 1 uM after 72 hrs by Western blotting analysis relative to control; format: cell-based; conditions: DU-145; procedure, shortened: as §3
[23] = target: RAC-alpha serine/threonine-protein kinase (Homo sapiens) (UniProt P31749); assay: Inhibition of AKT phosphorylation at Ser473 in human DU145 cells at 1 uM after 72 hrs by Western blotting analysis relative to control; format: cell-based; conditions: DU-145; procedure, shortened: as §3

Glycogen synthase kinase-3 beta (Homo sapiens), sequence (P49841 whole entry, looked up): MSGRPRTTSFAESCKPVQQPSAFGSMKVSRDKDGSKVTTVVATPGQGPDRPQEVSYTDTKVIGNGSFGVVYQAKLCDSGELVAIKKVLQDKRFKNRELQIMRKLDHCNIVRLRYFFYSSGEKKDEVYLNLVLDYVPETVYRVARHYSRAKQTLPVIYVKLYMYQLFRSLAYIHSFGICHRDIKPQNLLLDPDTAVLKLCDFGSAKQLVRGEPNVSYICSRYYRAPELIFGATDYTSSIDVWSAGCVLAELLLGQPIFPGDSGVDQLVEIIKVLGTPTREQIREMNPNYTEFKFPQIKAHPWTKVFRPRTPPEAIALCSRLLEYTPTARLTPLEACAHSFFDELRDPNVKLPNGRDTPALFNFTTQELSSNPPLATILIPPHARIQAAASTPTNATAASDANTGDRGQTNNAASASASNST
RAC-alpha serine/threonine-protein kinase (Homo sapiens), sequence (P31749 whole entry): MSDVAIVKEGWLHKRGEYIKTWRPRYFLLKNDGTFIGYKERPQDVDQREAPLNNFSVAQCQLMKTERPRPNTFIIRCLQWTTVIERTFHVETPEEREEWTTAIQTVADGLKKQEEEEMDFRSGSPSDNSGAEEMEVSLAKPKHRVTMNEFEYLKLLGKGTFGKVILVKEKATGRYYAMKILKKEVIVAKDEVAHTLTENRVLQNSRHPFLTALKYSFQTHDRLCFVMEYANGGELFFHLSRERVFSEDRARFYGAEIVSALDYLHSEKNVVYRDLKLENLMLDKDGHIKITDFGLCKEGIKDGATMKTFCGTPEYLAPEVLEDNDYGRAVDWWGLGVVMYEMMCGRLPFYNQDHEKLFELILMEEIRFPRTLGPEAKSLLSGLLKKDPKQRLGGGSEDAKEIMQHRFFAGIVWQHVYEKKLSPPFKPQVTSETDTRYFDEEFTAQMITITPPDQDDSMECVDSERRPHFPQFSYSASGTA
T2 sequence (P27361 whole entry, looked up): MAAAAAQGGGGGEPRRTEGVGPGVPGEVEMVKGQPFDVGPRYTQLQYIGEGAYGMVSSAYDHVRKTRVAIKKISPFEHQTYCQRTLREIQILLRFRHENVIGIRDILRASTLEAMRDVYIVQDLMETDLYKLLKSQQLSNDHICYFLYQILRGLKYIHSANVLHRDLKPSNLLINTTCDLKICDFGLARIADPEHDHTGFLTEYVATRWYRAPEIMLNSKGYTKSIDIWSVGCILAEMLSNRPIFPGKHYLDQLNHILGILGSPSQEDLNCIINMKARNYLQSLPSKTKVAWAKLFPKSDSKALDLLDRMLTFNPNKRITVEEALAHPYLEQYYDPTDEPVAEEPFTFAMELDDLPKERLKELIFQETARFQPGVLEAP
T2 sequence (P28482 whole entry, looked up): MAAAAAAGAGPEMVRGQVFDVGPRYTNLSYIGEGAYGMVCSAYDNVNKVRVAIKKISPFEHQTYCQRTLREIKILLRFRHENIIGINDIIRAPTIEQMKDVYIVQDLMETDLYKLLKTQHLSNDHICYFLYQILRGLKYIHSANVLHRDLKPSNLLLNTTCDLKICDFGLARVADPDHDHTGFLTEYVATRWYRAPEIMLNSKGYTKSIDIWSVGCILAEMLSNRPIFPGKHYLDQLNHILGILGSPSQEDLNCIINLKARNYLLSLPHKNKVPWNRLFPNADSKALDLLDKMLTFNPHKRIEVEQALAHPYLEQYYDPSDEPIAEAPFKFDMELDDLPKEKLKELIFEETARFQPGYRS

| Structure (SMILES) | viability at 72 h [1] | IC50 [2] | IC50 [3] | IC50 [4] | IC50 [5] | IC50 [6] | IC50 [7] | further results |
| --- | --- | --- | --- | --- | --- | --- | --- | --- |
| CC(=O)n1cc(/C=C(/C(=O)O)c2ccc(Cl)cc2)c2cc(OCc3ccccc3)ccc21 | 85% | > 100 µM | 52.3 µM | > 100 µM | > 100 µM | 1.13 µM | – | – |
| COc1ccccc1/C(=C\c1cn(C(C)=O)c2ccc(OCc3ccccc3)cc12)C(=O)O | 85% | > 100 µM | 57.2 µM | > 100 µM | 48.5 µM | 1.01 µM | – | – |
| O=C(O)/C(=C/c1c[nH]c2ccc(OCc3ccccc3)cc12)c1ccccc1 | 85% | 95.2 µM | – | 55.5 µM | – | 34.7 µM | 41.6 µM | – |
| COc1ccc(/C(=C\c2c[nH]c3ccccc23)C(=O)O)cc1 | 85% | > 100 µM | – | > 100 µM | – | > 100 µM | > 100 µM | – |
| COc1ccc(Cn2cc(/C=C(/C(=O)O)c3ccccc3)c3cc(OCc4ccccc4)ccc32)cc1 | 85% | 64.5 µM | 1 µM | 97 µM | 38.2 µM | 0.86 µM | – | – |
| NC(=O)/C(=C/c1c[nH]c2ccc(OCc3ccccc3)cc12)c1ccccc1 | 85% | > 100 µM | – | 40.3 µM | – | 30.9 µM | > 100 µM | – |
| COc1cc(/C(=C\c2cn(C(C)=O)c3ccc(OCc4ccccc4)cc23)C(=O)O)cc(OC)c1OC | 85% | 57.1 µM | 89.1 µM | > 100 µM | 59.6 µM | 0.95 µM | – | – |
| CC(=O)n1cc(/C=C(/C(=O)O)c2ccc3c(c2)OCO3)c2cc(OCc3ccccc3)ccc21 | 85% | > 100 µM | 53.6 µM | > 100 µM | 99.1 µM | 1.15 µM | – | – |
| COc1ccc(/C(=C\c2c[nH]c3ccccc23)C(N)=O)cc1 | 85% | 53 µM | – | 86.2 µM | – | 40 µM | > 100 µM | – |
| COc1ccc(/C(=C\c2cn(C(C)=O)c3ccc(OCc4ccccc4)cc23)C(=O)O)cc1OC | 85% | 65.5 µM | 54.8 µM | 96.7 µM | > 100 µM | 1.05 µM | – | – |
| COc1ccc(/C(=C\c2c[nH]c3ccc(OCc4ccccc4)cc23)C(N)=O)cc1 | 85% | > 100 µM | – | > 100 µM | – | 39.8 µM | > 100 µM | – |
| NC(=O)/C(=C/c1c[nH]c2ccccc12)c1ccccc1 | 85% | 45.4 µM | – | > 100 µM | – | 33.3 µM | > 100 µM | – |
| COc1ccc(/C(=C\c2cn(C(C)=O)c3ccc(OCc4ccccc4)cc23)C(=O)O)cc1 | 85% | > 100 µM | > 100 µM | > 100 µM | 85 µM | 0.91 µM | – | inhibition [8]: Active; Activity [9]: Active; Activity [10]: Active; Activity [11]: inactive; inhibition [12]: inactive; Activity [13]: inactive; inhibition [14]: Active; inhibition [15]: Active; inhibition [16]: Active; Activity [17]: Active; Activity [18]: Active; inhibition [19]: inactive; Activity [20]: inactive; Activity [21]: inactive; inhibition [22]: 40%; inhibition [23]: 20% |
| CC(=O)n1cc(/C=C(/C(=O)O)c2ccccc2)c2cc(OCc3ccccc3)ccc21 | 85% | > 100 µM | 57.5 µM | 55.5 µM | > 100 µM | 26.7 µM | – | – |
| COc1ccc(/C(=C\c2c[nH]c3ccc(OCc4ccccc4)cc23)C(=O)O)cc1 | 85% | 58.4 µM | – | 38.5 µM | – | 38.1 µM | > 100 µM | – |
| COc1ccc(OC)c(/C(=C\c2cn(C(C)=O)c3ccc(OCc4ccccc4)cc23)C(=O)O)c1 | 85% | 87.1 µM | 54.5 µM | > 100 µM | 44.1 µM | 0.83 µM | – | – |
| CC(=O)n1cc(/C=C(/C(=O)O)c2ccc(OCc3ccccc3)cc2)c2cc(OCc3ccccc3)ccc21 | 85% | 58.2 µM | 44.1 µM | 43 µM | 77.7 µM | 1.41 µM | – | – |
| COc1cccc(/C(=C\c2cn(C(C)=O)c3ccc(OCc4ccccc4)cc23)C(=O)O)c1 | 85% | > 100 µM | 45.2 µM | > 100 µM | 65.1 µM | 1.08 µM | – | – |
| O=C(O)/C(=C/c1c[nH]c2ccccc12)c1ccccc1 | 85% | > 100 µM | – | > 100 µM | – | > 100 µM | > 100 µM | – |
| COc1cc(OC)cc(/C(=C\c2cn(C(C)=O)c3ccc(OCc4ccccc4)cc23)C(=O)O)c1 | 85% | 94 µM | 26 µM | 30.4 µM | 26.1 µM | 0.88 µM | – | – |
